Only some compounds are listed: those with a hit (about 2.5% of all), similar ones and a draw of the others.
DENV2 CPE rescue: inhibitors of DENV2 cytopathic effect; DENV2-infected cells, cytopathic effect rescue, plate reader; CPE inhibition, % at 9.99 µM; actives 1.7% (n = 350,000); AID 651640; in the data active = CPE inhibition above about 20%, passing the limit was not always enough; tested in BHK-21 cells;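 also: 0% = median of neutral control wells and 100% = median of positive control wells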
ERAP1 HTS inh: ERAP1 (human) enzyme inhibition. actives 0.15% (n = 340,000). recombinant ERAP1, Leu-AMC fluorescence, 60 min. Q9NZ08. inhibition, % at 10.7 µM;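 active = mean replicate inhibition of at least 30%, or all replicates individually reaching that 30% level; inactive = mean below 30% and not every replicate reaching it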;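 also: 0% = neutral control wells and 100% = L-leucinethiol positive control wells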
E-selectin induc: E-selectin induction on HUVECs; P16581; HUVEC E-selectin immunofluorescence imaging; normalized: neutral wells 0, TNF-alpha wells 100; activation, % at 7.58 µM; actives 0.37% (n = 260,000); AID 686992;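 active = mean E-selectin-positive cell signal at least 10% of the positive control, reached in at least 60% of replicates, without over 20% cell loss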
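System: HUVEC / Compound: single concentration / Signal: immunofluorescence imaging / Read-out: percent E-selectin-positive cells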
PglD DTNB: blocks C. jejuni PglD acetyltransferase activity. purified PglD enzyme, DTNB colorimetric CoA detection. inhibition, % at 12.5 µM. actives 0.098% (n = 360,000); in the data active = inhibition above about 16%, passing the limit was not always enough
SIRT5 inh: inhibitors of human sirtuin-5 desuccinylase. Purified SirT5, succinyl-peptide AMC, trypsin-coupled fluorescence. actives 1.1% (n = 330,000). AID 652115. Q9NXA8. inhibition, % at 15 µM; in the data active = inhibition above about 15%
* marks the source's active call; other numbers are inactive results; ? = inconclusive; / = not tested or not shown.

SMILES	DENV2 CPE rescue	ERAP1 HTS inh	E-selectin induc	PglD DTNB	SIRT5 inh
CCCCn1c(N)c(N(CCC(C)C)C(=O)c2c(C)noc2C)c(=O)[nH]c1=O	-14	3	/	/	-1
CCOc1cccc(SCc2noc(C(=O)NCCOC)c2C(=O)O)c1	6	/	0	7	/
O=c1[nH]c(=S)[nH]c2sccc12	/	50*	-2	/	1
O=S(=O)(NC1=NCCCCC1)c1ccc(Cl)cc1Cl	-1	-3	/	0	-1
O=C(COC(=O)[C@@H]1CC(O)CN1S(=O)(=O)c1ccc([N+](=O)[O-])cc1)NC12CC3CC(CC(C3)C1)C2 (stereo partly drawn)	8	8	-2	-6	-2
CCc1noc(C)c1C(=O)NNC(=O)COc1ccc(C)cc1	-8	0	0	/	15*
O=C(NC[C@H]1CC[C@H]2[C@H](CN2C(=O)C2CCOCC2)O1)c1cccnc1	?	2	/	/	-4
COc1cc(CN2CCCC(C(=O)c3ccc(C(C)(C)C)cc3)C2)cc(OC)c1O (stereo not drawn)	26*	-1	/	-9	-2
Cc1ccc2nc(SCC(=O)Nc3ccc(F)cc3F)[nH]c2c1	/	/	/	-3	/
CCOc1ccc2nc(NC(=O)CS(=O)(=O)c3ccccc3)sc2c1	/	/	/	0	/
OCc1ccc(-c2nn(Cc3ccccc3)c3ccccc23)o1	5	4	117*	1	-16
COC(=O)c1c(CCl)noc1C(=O)NCC1CCCO1 (stereo not drawn)	33*	-3	0	-5	1
Cc1ccc(S(=O)(=O)N2C[C@@H](O)COC[C@H]3O[C@@H](CC(=O)NCCN4CCCCC4)CC[C@@H]32)cc1	67*	4	0	0	0
CCCC#Cc1ccc2c(c1)O[C@H](CN(C)C(=O)Nc1ccccc1F)[C@@H](C)CN([C@H](C)CO)S2(=O)=O	-1	0	0	1	21*
CC(=O)Nc1cc(-c2cccc(NS(C)(=O)=O)c2)cn2c(-c3cccc(C(C)=O)c3)cnc12	33*	3	0	2	-7
COCC(=O)Nc1ccc2c(c1)[C@@H]1C[C@@H](CC(=O)NCc3cccc(F)c3)O[C@H](CO)[C@@H]1O2	2	0	-1	-1	3
CN(C(=O)Cn1c(Cl)nc2c1c(=O)n(C)c(=O)n2C)C1CCS(=O)(=O)C1 (stereo not drawn)	8	83*	/	5	-2
COc1ccc(CN(C)C[C@@H]2Oc3ccc(NC(=O)c4ccncc4)cc3C(=O)N([C@@H](C)CO)C[C@H]2C)cc1	0	0	56*	-1	-5
CN(Cc1ccccc1)C(c1ccnc2ccccc12)c1nnnn1-c1ccc2c(c1)OCCO2 (stereo not drawn)	-4	0	0	/	39*
COc1ccc(C)cc1NC(=O)CCNC(=O)Cn1cnc2ccccc2c1=O	7	-1	0	0	18*
CS(=O)(=O)N(CC(=O)N1CCOCC1)c1ccc(Cl)cc1	5	-4	0	-2	-5
COc1ccc(COC(=O)C2=C(C)NC(=O)NC2c2ccccc2)cc1 (stereo not drawn)	19	4	0	-1	12
C[C@@H]1CN([C@H](C)CO)C(=O)c2cc(C#Cc3cccc(F)c3)cnc2O[C@H]1CN(C)CC1CCCC1	?	-1	0	1	-1
O=C1CCCC/C1=C\Nc1ccccc1C(=O)O	/	/	/	6	/
CCCCCCc1ccc(OCC(=O)OC)cc1OCC(=O)OC	-2	2	/	/	23*
C[C@H]1CCCCO[C@@H](CN(C)Cc2ccc(C(F)(F)F)cc2)[C@@H](C)CN([C@@H](C)CO)C(=O)c2cc(NS(=O)(=O)c3ccc(Cl)cc3)ccc2O1	?	1	0	3	16*

Assay outcomes: PubChem BioAssay, Broad Institute
